From PubChem BioAssay
bCat KO growth: beta-catenin-lacking colon tumor cell growth suppression; HCT116 beta-catenin knockout viability, CellTiter-Glo, 60 h; active compounds read low; viability, % at 10 µM; 140,000 compounds, 1.5% hits; AID 818;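 active = viability at or under a set limit, the compound median less 4 SD, cut at about 6% in these data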;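 note: 0% = Hyamine 1622 control at 20 µM and 100% = untreated cell control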
Lung fibro prol: blocks proliferation of human lung fibroblasts | LL 47 human lung fibroblast viability, ATP luminescence; active compounds read low | 85,000 compounds, 1.1% hits | viability, % at 10 µM;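 active = viability at or below 50% in the single dose screen; inactive = viability above 50%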;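 note: compound exposure lasted 72 h before the ATP readout; 100% = median luminescence of untreated cell-only wells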
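Material: human LL 47 lung fibroblast cells; quantity: 1,150 cells/well; medium: IMEM plus 15% FBS; doses: 0.1% DMSO in all compound wells; timing: overnight attachment after seeding, then 72 h compound exposure at 37 °C; detection: CellTiter-Glo luminescence; measure: % viability of median cell-only signal; controls: cell-only wells, no compound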
H69AR growth 86K: blocks growth of human H69AR lung tumor cells. H69AR lung tumor viability, ATP luminescence, 72 h; active compounds read low. viability, % at 10 µM. 85,000 compounds, 6% hits. AID 598;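 active = viability at or below 40%; inactive = viability above 40%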;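 note: multidrug resistant small cell line overexpressing MRP-1 efflux transporter; 100% = mean luminescence of untreated control wells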
PTEN del growth: growth suppressors of cells with PTEN tumor suppressor deletion; HCT116 PTEN-null viability, CellTiter-Glo, 60 h; active compounds read low; viability, % at 10 µM; 140,000 compounds, 1.2% hits; AID 827;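 active = viability at or below a set limit, 4 SD under the median of all tested compounds, cut at about 3.7% in these data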;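 note: PTEN knockout HCT116 line with beta catenin targeted HCT116 as companion control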
HUVEC inhibit: human endothelial cell proliferation inhibition. HUVEC proliferation, CellTiter-Glo luminescence, 72 h; active compounds read low. viability, % at 10 µM (by protocol). 86,000 compounds, 1.1% hits. AID 648;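 active = viability at or below 30%; inactive = viability above 30%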;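 note: 100% = median luminescence of DMSO-only cell control wells on each plate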
* marks the source's active call; other numbers are inactive results; x = no result shown. This excerpt belongs to a sample that is enriched for hits.

SMILES | bCat KO growth | Lung fibro prol | H69AR growth 86K | PTEN del growth | HUVEC inhibit
CCNc1nc(NC(C)C)nc(N(C#N)CCOc2ccc(Cl)cc2Cl)n1 | 55.3 | 92.9 | 21.6* | 64.3 | 75.7
Cc1ccc(NC(=O)CSc2nc3ccccc3c(=O)n2CCCC(=O)N2CCCC2)cc1 | 35.5 | 76.9 | 14.9* | 38.8 | 60.6
O=C(Nc1ccccc1OC(=O)c1ccc(Cl)cc1)c1ccc(Cl)cc1 | 61.1 | x | x | 69.5 | x
O=[N+]([O-])c1ccc(Sc2nnnn2-c2ccccc2)c(Cl)c1 | 18.1 | 43.6* | 5.1* | 19.3 | 51.1
O=C1c2ccccc2C(=O)N1CCCCN(C(=O)c1cc2ccccc2oc1=O)c1ccc(F)cc1F | 97.1 | x | x | 88.4 | x
CC(C)[C@H](NC(=O)NCCc1ccc(F)cc1)C(=O)O | 11.2 | 96.0 | 92.4 | 12.1 | 103.5
Cn1c(C(C)(O)C(O)c2ccccc2)nc2ccccc21 (stereo not drawn) | 105.3 | x | x | 91.3 | x
C=C(CC)C(=O)c1ccc(OCC(=O)O)c(Cl)c1Cl | 72.3 | 59.5 | 11.9* | 72.5 | 57.3
CCn1c(CNc2nc3ccccc3n2C(C)C)nc2ccccc21 | 77.7 | 87.4 | 86.8 | 81.1 | 91.8
CCC1(C)Cc2c(sc3c2c(=O)n(C)c2nnc(SCc4ccccc4)n32)CO1 (stereo not drawn) | 72.4 | 100.3 | 15.3* | 71.0 | 69.8
Cc1ccc(C(=O)NCC(=O)OC(C)C(=O)NCCC2=CCCCC2)cc1C (stereo not drawn) | 87.8 | x | x | 85.8 | x
Cc1ccc(-c2nsc3c(N4CCN(C(=O)c5ccco5)CC4)ncnc23)cc1 | x | 99.5 | 80.9 | x | 94.5
CCc1ccccc1NC(=O)c1ccc(-n2c(C)ccc2C)cc1 | 3.8* | x | x | 4.0 | x
CCCCCCc1cc2cc(C(=O)NCc3ccccc3)c(=N)oc2cc1O | 99.0 | 85.9 | 60.2 | 94.1 | 95.8
CC(C)(C)n1nnnc1CN(Cc1ccco1)Cc1cc2cc3c(cc2[nH]c1=O)OCO3 | 76.2 | 85.9 | 35.4* | 71.0 | 81.5
Cc1ccc(NC(=O)CN2CCCN(S(=O)(=O)c3ccc(Br)s3)CC2)cc1 | 72.0 | 100.0 | 31.4* | 80.4 | 100.0
CCOC(=O)c1c(NC(=O)Cc2cccs2)sc(C(=O)NC2CCCC2)c1C | 83.6 | 75.3 | 27.8* | 84.7 | 50.3
NC(=O)c1c(NC(=O)c2cc3ccccc3o2)sc2c1CCC2 | 85.2 | 82.0 | 23.7* | 92.1 | 62.1
O=C(Nc1ccccc1-c1nc2ccccc2s1)c1ccc(Br)o1 | 47.4 | 96.2 | 14.9* | 37.9 | 47.4
COc1ccccc1C(CCNS(=O)(=O)c1ccc(C)cc1)c1ccco1 (stereo not drawn) | 87.4 | x | x | 81.8 | x
CCN(CC)c1ccc(C(=O)NC(=S)Nc2cc(S(=O)(=O)N3CCOCC3)ccc2-n2cncn2)cc1 | 94.3 | x | x | 65.6 | x
COc1c(Cl)cnn(-c2ccc(C)cc2)c1=O | 1.2* | x | x | 1.1* | x
O=C1C=C(Nc2ccc(Cl)cc2)CC(c2ccco2)C1 (stereo not drawn) | 49.0 | 87.6 | 25.5* | 45.1 | 78.8
CCOC(=O)c1c(NC(=O)Cc2cccs2)sc(C(=O)NC2CCCCC2)c1C | 76.5 | x | x | 77.6 | x
Cc1ccc(NC(=O)CSc2nnc(Cn3c(=O)sc4ccccc43)n2C)cc1Cl | 85.3 | 99.0 | 28.7* | 95.5 | 44.3
SMILES | bCat KO growth | Lung fibro prol | H69AR growth 86K | PTEN del growth | HUVEC inhibit
O=C(Nc1cnn(Cc2ccc(Cl)cc2Cl)c1)c1cc(-c2cccs2)on1 | 100.3 | 97.1 | 19.4* | 86.4 | 66.4
Cn1cnnc1SCC(=O)NNC(=O)c1ccc(Cl)cc1 | 95.6 | x | x | 92.7 | x
O=C(Cn1cnc([N+](=O)[O-])c1)NC1CCCC1 | 105.6 | x | x | 100.2 | x
O=C1CN(C(=O)c2cc([N+](=O)[O-])ccc2Cl)C(c2ccc(F)cc2)c2cc(F)ccc2N1 (stereo not drawn) | 77.9 | x | x | 79.8 | x
COc1ccc(CCC(=O)N2CCCSC2=Nc2ccc(C(C)=O)cc2)cc1 | 91.7 | x | x | 85.5 | x
C/C(Cn1nnc2ccccc21)=N\NC(=O)c1cccc(Br)c1 | 94.0 | x | x | 115.5 | x
NC(=O)NC(=O)CSc1nc(-c2ccccc2)c(-c2ccccc2)n1CC1CCCO1 (stereo not drawn) | 95.9 | 94.8 | 35.9* | 88.4 | 112.0
COc1ccccc1-c1nnc(Sc2nc([N+](=O)[O-])nn2C)o1 | 2.1* | 63.8 | 2.8* | 2.4* | 59.5
O=C(Oc1ccccc1-c1nnco1)c1ccc(Cl)cc1 | 55.4 | 33.9* | 43.3 | 87.8 | 98.2
O=C(OCC(=O)N1CCc2ccccc21)C1=COCCO1 | 91.3 | 99.1 | 27.6* | 106.2 | 94.0
O=C1CCc2cc(S(=O)(=O)N3CCC(C(=O)NC4CCCCCCC4)CC3)ccc2N1 | 88.6 | 94.2 | 89.2 | 98.0 | 87.7
CCCCN(CCCC)C(=S)NC(=O)c1ccccc1Cl | 51.0 | x | x | 62.7 | x
Oc1c(Cl)cc(Cl)cc1C(C#Cc1ccccc1)N1CCOCC1 (stereo not drawn) | 10.9 | x | x | 8.9 | x
Cc1nnc2n(-c3ccccc3)c(=O)c3c4c(sc3n12)COC(C(C)C)C4 (stereo not drawn) | 96.6 | 100.6 | 79.1 | 95.3 | 98.6
CCOC(=O)c1sc(NC(=O)CCCn2nc([N+](=O)[O-])c(Cl)c2C)c(C(=O)OCC)c1C | 83.1 | x | x | 85.1 | x
Cc1nn(Cc2ccccc2Cl)c2sc(C(=O)NCc3ccc4c(c3)OCO4)cc12 | 82.4 | 93.7 | 47.6 | 79.5 | 85.4
Cc1cc2c3c(c1)C1(C(=O)N3C(C)(C)CC2C)C(C#N)=C(N)Oc2n[nH]c(C)c21 (stereo not drawn) | 27.1 | 93.1 | 19.9* | 26.6 | 73.9
O=C(NCc1cccnc1)/C(=C\c1ccc(-c2ccc(Br)cc2)o1)S(=O)(=O)c1ccccc1 | 1.6* | x | x | 0.9* | x
CCOC(=O)c1ccc(-n2c(C)ccc2C)cc1 | 19.4 | x | x | 14.7 | x
CCOC(=O)c1ccc2nc(NC(=O)C(C)C)sc2c1 | 76.8 | 92.4 | 33.8* | 87.7 | 110.4
O=C(Cc1cccc(C(F)(F)F)c1)NCc1ccc(Cl)cc1Cl | 77.4 | x | x | 76.2 | x
CCOC(=O)N1CCC(NC(=O)c2cccc3c2C(=O)N(c2ccc(OC)cc2)C3)CC1 | 86.6 | 103.5 | 71.9 | 74.9 | 91.8
O=C(c1c(Cl)nc2sccn12)N1CCN(c2cccc(Cl)c2)CC1 | 13.6 | 59.5 | 19.3* | 14.5 | 54.2
CC(=O)OCCCNc1cc(Sc2nc3ccccc3s2)c2nonc2c1[N+](=O)[O-] | 3.7* | x | x | 3.9 | x
Cc1cc(O)c2c(-c3ccccc3)cc(=O)oc2c1 | 90.6 | 87.1 | 38.8* | 91.9 | 61.9
SMILES | bCat KO growth | Lung fibro prol | H69AR growth 86K | PTEN del growth | HUVEC inhibit
CC(Cc1ccc(O)c(O)c1)C(C)Cc1ccc(O)c(O)c1 (stereo not drawn) | x | 92.6 | 32.7* | x | 70.4
O=C(CCN1CCN(Cc2ccccc2)CC1)Nc1ccc(OCc2ccccc2)cc1 | 70.0 | 87.5 | 28.6* | 70.4 | 8.7*
Cc1nc2ccc(S(=O)(=O)Nc3ccccc3C)cc2s1 | 56.2 | 90.6 | 32.7* | 56.3 | 67.0
O=C(CSc1nnc2scc(-c3ccccc3)n12)Nc1nsc(-c2ccccc2)n1 | 72.5 | 109.5 | 38.4* | 61.8 | 86.6
COc1ccc(/C=C/C(=O)Nc2nonc2NC(C)=O)cc1 | 90.3 | x | x | 77.9 | x
CCC(=O)Nc1nonc1-c1nc2ccccc2n1Cc1cccc2ccccc12 | 13.4 | 50.9 | 23.6* | 13.2 | 51.5
